# Experimental data taken from ChEMBL document CHEMBL1158530, “Phosphate ester derivatives of homocamptothecin: synthesis, solution stabilities and antitumor activities” (Bioorg Med Chem, 2010).
# Calls of active or inactive are those of the source. The calls are words filed in the database; no cut-off is given here.
# Tested on: A549
# Assay: Antitumor activity against human A549 cells xenografted in BALB/c mouse assessed as inhibition of tumor growth at 50 mg/kg, ip relative to control
# Format: functional
# Conditions: route intraperitoneal, read-out: TGI
# Procedure, shortened: (§1)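 Male BALB/c nude mice (18-20g) implanted subcutaneously in right axilla with A549 cells. Treatment started at day 17 when tumors reached about 100–300 mm³. Single ip injection on day 17, six mice per group, eight controls. Caliper length and width every 4 days, TV = 1/2 × a × b². Sacrificed day 35, tumors removed; growth inhibition relative to placebo controls.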
row,SMILES,inhibition in vivo at 50 mg/kg
1,CCc1c2c(nc3ccc(OC(=O)N4CCC(N5CCCCC5)CC4)cc13)-c1cc3c(c(=O)n1C2)COC(=O)[C@]3(O)CC [IRINOTECAN],51%
2,CCCCCOP(=O)(OCCCCC)Oc1ccc2nc3c(c(C)c2c1)Cn1c-3cc2c(c1=O)COC(=O)C[C@]2(O)CC,42%

# Tested on: A549
# Assay: Antitumor activity against human A549 cells xenografted in BALB/c mouse assessed as inhibition of tumor growth at 6.25 to 25 mg/kg, ip relative to control
# Format: functional
# Conditions: dose mg/kg 6.25-25; route intraperitoneal
# Procedure, shortened: as §1
row,SMILES,TGI
1,CCCCOP(=O)(OCCCC)Oc1ccc2nc3c(c(C)c2c1)Cn1c-3cc2c(c1=O)COC(=O)C[C@]2(O)CC,25%

# Tested on: A549
# Assay: Antitumor activity against human A549 cells xenografted in BALB/c mouse assessed as inhibition of tumor growth at 25 mg/kg, ip relative to control
# Format: functional
# Conditions: route intraperitoneal, read-out: TGI
# Procedure, shortened: as §1
row,SMILES,inhibition in vivo at 25 mg/kg
1,CCCCOP(=O)(OCCCC)Oc1ccc2nc3c(c(C)c2c1)Cn1c-3cc2c(c1=O)COC(=O)C[C@]2(O)CC,59%

# Species on record: Bos taurus
# Assay: Inhibition of calf thymus topoisomerase 1-mediated relaxation of Escherichia coli pBR322 plasmid DNA after 15 mins by cleavable complex assay
# Conditions: not given
# Procedure, shortened: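 Calf thymus Topo I (0.5 U) incubated with 0.25 μg supercoiled pBR322 DNA in Topo I buffer with 0.1% BSA stock, with or without drug at 1, 10 and 50 μM, 37 °C for 15 min. Stopped with SDS (0.5% final). Products resolved on 0.8% agarose gel in TAE (120 V, 40 min), ethidium bromide stained, imaged under UV.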
row,SMILES,inhibition
1,CC[C@@]1(O)CC(=O)OCc2c1cc1n(c2=O)Cc2c-1nc1ccc(O)cc1c2C,Dose-dependent effect

# Tested on: A549
# Assay: Cytotoxicity against human A549 cells after 72 hrs by MTT assay
# Format: functional, cell-based
# Conditions: A549, 72 h
# Procedure, shortened: (§2)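 A549, MDA-MB-435 and LOVO cells seeded at 6000–10,000 per well. Treated in triplicate with graded drug concentrations for 72 h at 37 °C. Viability read by MTT; IC50 taken from the dose–response curve.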
row,SMILES,IC50
1,CCOP(=O)(O)Oc1ccc2nc3c(c(C)c2c1)Cn1c-3cc2c(c1=O)COC(=O)C[C@]2(O)CC,11.4 µM
2,CCCCCCCCCCCCCCCCOP(=O)(OCCCCCCCCCCCCCCCC)Oc1ccc2nc3c(c(C)c2c1)Cn1c-3cc2c(c1=O)COC(=O)C[C@]2(O)CC,> 100 µM
3,CC[C@@]1(O)CC(=O)OCc2c1cc1n(c2=O)Cc2c-1nc1ccc(OP(=O)(OCC(F)(F)F)OCC(F)(F)F)cc1c2C,15.5 µM
4,CCCCOP(=O)(OCCCC)Oc1ccc2nc3c(c(C)c2c1)Cn1c-3cc2c(c1=O)COC(=O)C[C@]2(O)CC,2.84 µM
5,CC[C@@]1(O)CC(=O)OCc2c1cc1n(c2=O)Cc2c-1nc1ccc(O)cc1c2C,0.03 µM
6,CCOP(=O)(OCC)Oc1ccc2nc3c(c(C)c2c1)Cn1c-3cc2c(c1=O)COC(=O)C[C@]2(O)CC,8.05 µM
7,CC[C@@]1(O)CC(=O)OCc2c1cc1n(c2=O)Cc2c-1nc1ccc(OP(=O)(O)OCc3ccccc3)cc1c2C,29.4 µM
8,CC[C@@]1(O)CC(=O)OCc2c1cc1n(c2=O)Cc2c-1nc1ccc(OP(=O)(OC(C)C)OC(C)C)cc1c2C,11.4 µM
9,CCc1c2c(nc3ccc(OC(=O)N4CCC(N5CCCCC5)CC4)cc13)-c1cc3c(c(=O)n1C2)COC(=O)[C@]3(O)CC [IRINOTECAN],4.61 µM
10,CC[C@@]1(O)C(=O)OCc2c1cc1n(c2=O)Cc2cc3c(CN(C)C)c(O)ccc3nc2-1 [TOPOTECAN],0.04 µM
11,CCCCCOP(=O)(OCCCCC)Oc1ccc2nc3c(c(C)c2c1)Cn1c-3cc2c(c1=O)COC(=O)C[C@]2(O)CC,2.3 µM

# Species on record: Bos taurus
# Assay: Inhibition of calf thymus topoisomerase 1-mediated relaxation of Escherichia coli pBR322 plasmid DNA at 1 uM after 15 mins by cleavable complex assay
# Conditions: not given
# Procedure, shortened: (§3)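 Calf thymus Topo I (0.5 U) with 0.25 μg supercoiled pBR322 in Topo I buffer containing BSA, with or without drug, 37 °C for 15 min. Stopped with 0.5% SDS final. Run on 0.8% agarose gel in TAE, 120 V for 40 min, stained with ethidium bromide, viewed under UV.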
row,SMILES,inhibition
1,CC[C@@]1(O)C(=O)OCc2c1cc1n(c2=O)Cc2cc3ccccc3nc2-1,inactive

# Tested on: not listed separately
# Assay: Chemical stability assessed as compound remaining at pH 3.0 after 24 hrs by modified HPLC method
# Format: physicochemical
# Conditions: buffer, read-out: Stability
# Procedure, shortened: (§4)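 Drug in DMSO (2 mM, 430 μL) added to 70 μL of aqueous solution preincubated 5 min at 37 °C. Samples held at 37 °C, pH 3.0 or pH 7.4. Percent of initial phosphate-form concentration followed by modified HPLC.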
row,SMILES,remaining at 24 h
1,CCCCOP(=O)(OCCCC)Oc1ccc2nc3c(c(C)c2c1)Cn1c-3cc2c(c1=O)COC(=O)C[C@]2(O)CC,100%
2,CCCCCOP(=O)(OCCCCC)Oc1ccc2nc3c(c(C)c2c1)Cn1c-3cc2c(c1=O)COC(=O)C[C@]2(O)CC,100%

# Tested on: A549
# Assay: Antitumor activity against human A549 cells xenografted in ip dosed BALB/c mouse assessed as tumor regression
# Format: functional, organism-based
# Conditions: not given
# Procedure, shortened: as §1
row,SMILES,Activity
1,CCCCOP(=O)(OCCCC)Oc1ccc2nc3c(c(C)c2c1)Cn1c-3cc2c(c1=O)COC(=O)C[C@]2(O)CC,Dose-dependent effect
2,CCCCCOP(=O)(OCCCCC)Oc1ccc2nc3c(c(C)c2c1)Cn1c-3cc2c(c1=O)COC(=O)C[C@]2(O)CC,Dose-dependent effect

# Species on record: Bos taurus
# Assay: Inhibition of calf thymus topoisomerase 1-mediated relaxation of Escherichia coli pBR322 plasmid DNA at 100 uM after 15 mins by cleavable complex assay
# Conditions: not given
# Procedure, shortened: as §3
row,SMILES,inhibition
1,CCCCOP(=O)(OCCCC)Oc1ccc2nc3c(c(C)c2c1)Cn1c-3cc2c(c1=O)COC(=O)C[C@]2(O)CC,Active

# Tested on: MDA-MB-435
# Assay: Cytotoxicity against human MDA-MB-435 cells after 72 hrs by MTT assay
# Format: functional, cell-based
# Conditions: MDA-MB-435, 72 h
# Procedure, shortened: as §2
row,SMILES,IC50
1,CCOP(=O)(O)Oc1ccc2nc3c(c(C)c2c1)Cn1c-3cc2c(c1=O)COC(=O)C[C@]2(O)CC,5.26 µM
2,CCCCCCCCCCCCCCCCOP(=O)(OCCCCCCCCCCCCCCCC)Oc1ccc2nc3c(c(C)c2c1)Cn1c-3cc2c(c1=O)COC(=O)C[C@]2(O)CC,> 100 µM
3,CC[C@@]1(O)CC(=O)OCc2c1cc1n(c2=O)Cc2c-1nc1ccc(OP(=O)(OCC(F)(F)F)OCC(F)(F)F)cc1c2C,0.22 µM
4,CCCCOP(=O)(OCCCC)Oc1ccc2nc3c(c(C)c2c1)Cn1c-3cc2c(c1=O)COC(=O)C[C@]2(O)CC,0.51 µM
5,CC[C@@]1(O)CC(=O)OCc2c1cc1n(c2=O)Cc2c-1nc1ccc(O)cc1c2C,< 0.001 µM
6,CCOP(=O)(OCC)Oc1ccc2nc3c(c(C)c2c1)Cn1c-3cc2c(c1=O)COC(=O)C[C@]2(O)CC,0.79 µM
7,CC[C@@]1(O)CC(=O)OCc2c1cc1n(c2=O)Cc2c-1nc1ccc(OP(=O)(O)OCc3ccccc3)cc1c2C,10.8 µM
8,CC[C@@]1(O)CC(=O)OCc2c1cc1n(c2=O)Cc2c-1nc1ccc(OP(=O)(OC(C)C)OC(C)C)cc1c2C,3.4 µM
9,CCc1c2c(nc3ccc(OC(=O)N4CCC(N5CCCCC5)CC4)cc13)-c1cc3c(c(=O)n1C2)COC(=O)[C@]3(O)CC [IRINOTECAN],1.14 µM
10,CC[C@@]1(O)C(=O)OCc2c1cc1n(c2=O)Cc2cc3c(CN(C)C)c(O)ccc3nc2-1 [TOPOTECAN],< 0.001 µM
11,CCCCCOP(=O)(OCCCCC)Oc1ccc2nc3c(c(C)c2c1)Cn1c-3cc2c(c1=O)COC(=O)C[C@]2(O)CC,0.72 µM

# Tested on: LoVo
# Assay: Cytotoxicity against human LoVo cells after 72 hrs by MTT assay
# Format: functional, cell-based
# Conditions: not given
# Procedure, shortened: as §2
row,SMILES,IC50
1,CCOP(=O)(O)Oc1ccc2nc3c(c(C)c2c1)Cn1c-3cc2c(c1=O)COC(=O)C[C@]2(O)CC,7.24 µM
2,CCCCCCCCCCCCCCCCOP(=O)(OCCCCCCCCCCCCCCCC)Oc1ccc2nc3c(c(C)c2c1)Cn1c-3cc2c(c1=O)COC(=O)C[C@]2(O)CC,> 100 µM
3,CC[C@@]1(O)CC(=O)OCc2c1cc1n(c2=O)Cc2c-1nc1ccc(OP(=O)(OCC(F)(F)F)OCC(F)(F)F)cc1c2C,5.42 µM
4,CCCCOP(=O)(OCCCC)Oc1ccc2nc3c(c(C)c2c1)Cn1c-3cc2c(c1=O)COC(=O)C[C@]2(O)CC,0.91 µM
5,CC[C@@]1(O)CC(=O)OCc2c1cc1n(c2=O)Cc2c-1nc1ccc(O)cc1c2C,0.01 µM
6,CCOP(=O)(OCC)Oc1ccc2nc3c(c(C)c2c1)Cn1c-3cc2c(c1=O)COC(=O)C[C@]2(O)CC,1.26 µM
7,CC[C@@]1(O)CC(=O)OCc2c1cc1n(c2=O)Cc2c-1nc1ccc(OP(=O)(O)OCc3ccccc3)cc1c2C,9.31 µM
8,CC[C@@]1(O)CC(=O)OCc2c1cc1n(c2=O)Cc2c-1nc1ccc(OP(=O)(OC(C)C)OC(C)C)cc1c2C,5.56 µM
9,CCc1c2c(nc3ccc(OC(=O)N4CCC(N5CCCCC5)CC4)cc13)-c1cc3c(c(=O)n1C2)COC(=O)[C@]3(O)CC [IRINOTECAN],4.99 µM
10,CC[C@@]1(O)C(=O)OCc2c1cc1n(c2=O)Cc2cc3c(CN(C)C)c(O)ccc3nc2-1 [TOPOTECAN],0.02 µM
11,CCCCCOP(=O)(OCCCCC)Oc1ccc2nc3c(c(C)c2c1)Cn1c-3cc2c(c1=O)COC(=O)C[C@]2(O)CC,1.19 µM

# Tested on: not listed separately
# Assay: Chemical stability assessed as compound remaining at pH 7.4 after 24 hrs by modified HPLC method
# Format: physicochemical
# Conditions: buffer, read-out: Stability
# Procedure, shortened: as §4
row,SMILES,remaining at 24 h
1,CCCCOP(=O)(OCCCC)Oc1ccc2nc3c(c(C)c2c1)Cn1c-3cc2c(c1=O)COC(=O)C[C@]2(O)CC,95%
2,CCCCCOP(=O)(OCCCCC)Oc1ccc2nc3c(c(C)c2c1)Cn1c-3cc2c(c1=O)COC(=O)C[C@]2(O)CC,91%
